Data on 13 molecules can be found in ChEMBL document CHEMBL1126272, “Inhibition of collagenase by aranciamycin and aranciamycin derivatives” (J Med Chem, 1992).

SMILES strings stand for the structures. The source made the active and inactive calls. The rule behind the calls is not given here.

Test [1] deals with Pancreatic elastase (Sus scrofa) (UniProt P08419+P00772). The experiment in a line: Inhibition of Pancreatic elastase at 10e-5 M; NI means no inhibition. It is filed as protein assay. In outline:
(§1)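 Porcine pancreatic elastase diluted to 2 mg/mL in PBS pH 7.5. Substrate N-acetyl-Ala-Ala-Ala-p-nitroanilide, 0.2 mM in PBS with 5% DMSO, preincubated 5 min at 37 °C with or without compound. Enzyme then added and the reaction followed at 410 nm for 5 min. Compounds dissolved in DMSO, ≤0.5% in samples.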

The target in test [2] is Serine protease 1 (Homo sapiens) (UniProt P07477). Kind of test: Inhibitory activity against trypsin at 10e-5 M; NI = no inhibition. Put shortly: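 Trypsin dissolved at 1 mg/mL in PBS pH 7.5. Substrate N-α-benzoyl-L-arginine-p-nitroanilide, 0.2 mM in PBS with 5% DMSO, preincubated 5 min at 37 °C with or without compound. Enzyme then added and the reaction followed at 410 nm for 5 min. Compounds dissolved in DMSO, ≤0.5% in samples.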

Test [3] is described as follows: Concentration inhibiting [3H]TdR incorporation in Yoshida sarcoma tumor cells in vitro in rats. It is filed as functional, cell-based, Rattus norvegicus. Put shortly:
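Yoshida sarcoma cells kept by weekly intraperitoneal passage in Lewis rats. Peritoneal cells washed, placed in RPMI 1640 with 10% FCS at 37 °C, 5% CO2. Nonadherent cells taken after 2 h, set at 10^6 cells/mL, then exposed 24 h to compounds (10^-8–10^-4 M, DMSO ≤0.5%). [3H]thymidine (1 μCi/mL) given for the last 4 h. IC50 for incorporation into DNA read from dose-response curve.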

Test [4] addresses T1, Chymotrypsin-like elastase family member 2A (Sus scrofa) (UniProt P08419).
T1 sequence (whole entry): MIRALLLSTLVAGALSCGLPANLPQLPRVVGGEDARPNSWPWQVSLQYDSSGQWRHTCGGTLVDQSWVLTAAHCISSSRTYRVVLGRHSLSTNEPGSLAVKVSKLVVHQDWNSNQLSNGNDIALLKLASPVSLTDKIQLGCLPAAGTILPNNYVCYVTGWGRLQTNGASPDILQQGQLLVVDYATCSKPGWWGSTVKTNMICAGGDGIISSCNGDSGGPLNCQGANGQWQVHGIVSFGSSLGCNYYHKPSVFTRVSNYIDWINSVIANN
Kind of test: Inhibitory activity against elastase at a concentration of 10e-5 M; NI means no inhibition. Put shortly:
as §1

Sequence of Pancreatic elastase (Sus scrofa) (P00772 whole entry, looked up, one chain of several): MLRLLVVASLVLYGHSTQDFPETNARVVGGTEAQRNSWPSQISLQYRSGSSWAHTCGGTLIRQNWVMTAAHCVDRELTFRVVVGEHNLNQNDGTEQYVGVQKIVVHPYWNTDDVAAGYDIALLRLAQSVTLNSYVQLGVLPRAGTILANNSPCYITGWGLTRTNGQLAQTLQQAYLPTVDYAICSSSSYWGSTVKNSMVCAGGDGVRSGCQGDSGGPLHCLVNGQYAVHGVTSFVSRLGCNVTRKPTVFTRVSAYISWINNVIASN
Sequence of Serine protease 1 (Homo sapiens) (P07477 whole entry): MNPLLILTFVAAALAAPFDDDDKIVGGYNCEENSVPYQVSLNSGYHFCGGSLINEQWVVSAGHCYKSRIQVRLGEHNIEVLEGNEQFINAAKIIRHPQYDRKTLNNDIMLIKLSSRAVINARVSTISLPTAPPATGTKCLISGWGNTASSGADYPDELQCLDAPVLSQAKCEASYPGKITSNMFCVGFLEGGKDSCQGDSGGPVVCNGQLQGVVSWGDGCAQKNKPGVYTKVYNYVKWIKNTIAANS

As to `COC1C(O[C@@H]2c3c(cc4c(c3O)C(=O)c3c(O)cccc3C4=O)C(=O)[C@@](C)(O)[C@H]2OC)OC(C)C(OC(C)=O)C1OC(C)=O` (some centres undefined), the inhibition result in test [1] and in test [2] was “inactive” in each case. Inhibition in test [3] was half-maximal at 1300 nM (IC50).
For the molecule `COc1cccc2c1C(=O)c1c(O)c3c(c(O)c1C2=O)C[C@@](O)(C(C)=O)C[C@@H]3O[C@H]1C[C@H](N)[C@H](O)[C@H](C)O1` [DAUNORUBICIN], the inhibition result in test [1] and in test [2] was “inactive” each time. Also, the IC50 (in general, the concentration at which inhibition is half-maximal) in test [3] is less than 20 nM.
For the molecule `COC1C(O[C@@H]2c3c(cc4c(c3O)C(=O)c3c(O)cccc3C4=O)C(=O)[C@@](C)(O)[C@H]2OC)OC(C)C(O)C1O` (some centres undefined), the inhibition entry in test [1] and in test [2] was “inactive” in each case. Besides, the IC50 in test [3] was 2200 nM.
As for `COC1C(C)OC(O[C@@H]2c3c(cc4c(c3O)C(=O)c3c(O)cccc3C4=O)C(=O)[C@@](C)(O)[C@H]2OC)C(OC)C1OC` (some centres undefined), the inhibition entry in test [1] and in test [2] was “inactive” in each case. The molecule also yielded an IC50 in test [3] of 4700 nM.
For the molecule `COC1C(O[C@@H]2c3c(cc4c(c3O)C(=O)c3c(ccc(N(C)C)c3O)C4=O)C(=O)[C@@](C)(O)[C@H]2OC)OC(C)C(O)C1O` (some centres undefined), the inhibition entry in test [1] and in test [2] was “inactive” in each case. Besides, 630 nM corresponded to half-maximal inhibition in test [3] (IC50).
Turning to `COC1C(O[C@@H]2c3c(cc4c(c3O)C(=O)c3c(O)c(N(C)C)cc(N(C)C)c3C4=O)C(=O)[C@@](C)(O)[C@H]2OC)OC(C)C(O)C1O` (some centres undefined), the inhibition entry in test [1] and in test [2] was “inactive” in each case. In addition, 5000 nM corresponded to half-maximal inhibition in test [3] (IC50).
Regarding `CC[C@@]1(O)C[C@H](O[C@H]2C[C@H](N(C)C)[C@H](O[C@H]3C[C@H](O)[C@H](O[C@H]4CCC(=O)[C@H](C)O4)[C@H](C)O3)[C@H](C)O2)c2c(cc3c(c2O)C(=O)c2c(O)cccc2C3=O)[C@H]1C(=O)OC` [ACLARUBICIN], the inhibition entry in test [4] and in test [2] was “inactive” throughout. In test [3], this molecule displayed an IC50 of less than 20 nM.
Take `CCOP(=O)(OCC)O[C@]1(C)C(=O)c2cc3c(c(O)c2[C@@H](OC2OC(C)C(O)C(O)C2OC)[C@@H]1OC)C(=O)c1c(O)cccc1C3=O` (some centres undefined): the inhibition entry in test [1] and in test [2] was “inactive” in each case. This molecule showed an IC50 in test [3] of 630 nM.
With `COC1C(O[C@@H]2c3c(cc4c(c3O)C(=O)c3c(O)cccc3C4=O)C(=O)[C@@](C)(O)[C@H]2OC)OC(C)C(O)C1O[Si](C)(C)C(C)(C)C` (some centres undefined), the inhibition entry in test [1] and in test [2] was “inactive” throughout. The molecule also displayed a half-maximal inhibitory concentration (IC50) in test [3] of 1400 nM.
Consider `COC1C(O[C@@H]2c3c(cc4c(c3O)C(=O)c3c(O)cccc3C4=O)C(/N=N/S(=O)(=O)c3ccc(C)cc3)[C@@](C)(O)[C@H]2OC)OC(C)C(O)C1O` (some centres undefined), for which the inhibition result in test [1] and in test [2] was “inactive” throughout. In test [3], this molecule yielded an IC50 of 3900 nM.
On to `COC1C(O[C@@H]2c3c(cc4c(c3O)C(=O)c3c(O)cccc3C4=O)C(=O)[C@](C)(O)[C@H]2OC)OC(C)C(O)C1O` (some centres undefined), for which the inhibition entry in test [1] and in test [2] was “inactive” in each case. Further, in test [3], 1000 nM corresponded to half-maximal inhibition (IC50).
On to `COc1cccc2c1C(=O)c1c(O)c3c(c(O)c1C2=O)C[C@@](O)(C(=O)CO)C[C@@H]3O[C@H]1C[C@H](N)[C@H](O)[C@H](C)O1` [DOXORUBICIN], for which the inhibition entry in test [1] and in test [2] was “inactive” in each case. Also, the half-inhibitory concentration (IC50) in test [3] was less than 20 nM.
Take `CO[C@H]1[C@H](O)c2c(cc3c(c2O)C(=O)c2c(O)cccc2C3=O)C(=O)[C@@]1(C)O`: the inhibition entry in test [1] and in test [2] was “inactive” throughout. Also, the concentration for half-maximal inhibition (IC50) in test [3] worked out at 600 nM.
